Measurements published in article PMC9292600 (Clinical Pharmacology in Drug Development, 2021).
Read-outs that look alike come from different tables or passages of the source.

Experiments:
[1] = format: in vivo, human (healthy adult participants); conditions: for AUC(0-inf) / AUC(0-t) / Cmax / half-life / Tmax: human, plasma, po; for Tmax: median (range)
[2] = Safety and tolerability; format: in vivo, human (healthy adult participants)
How it was run: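 Healthy adults received single 100-mg oral doses of 4×25-mg tablets, either fasted, after a high-fat meal, or after five evening doses of rabeprazole 20 mg. Safety was monitored by physical examination, laboratory tests, ECG, concomitant medication review, and AE frequency and severity. The safety population comprised all participants receiving ≥1 dose of study medication.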

[3] = both acetate and freebase forms, cited from earlier work
[4] = cited from earlier work
[5] = 100-mg oral solution (test) versus 100-mg tablets (reference)
[6] = 100-mg tablets + high-fat meal (test) versus 100-mg tablets (reference)
[7] = 100-mg tablets + rabeprazole 20-mg (test) versus 100-mg tablets (reference)
[8] = Treatment A: 100-mg tablets, fasted, n = 24
[9] = Treatment B: 100-mg tablets + high-fat meal, n = 23
[10] = Treatment C: 100-mg tablets + rabeprazole 20 mg, n = 23
[11] = Treatment D: 100-mg oral solution, n = 24

## C[C@H]1Oc2cc(cnc2N)-c2c(nn(C)c2C#N)CN(C)C(=O)c2ccc(F)cc21 [Lorlatinib, (10R)‐7‐amino‐12‐fluoro‐2,10,16‐trimethyl‐15‐oxo‐10,15,16,17‐tetrahydro‐2H‐8,4‐(metheno)pyrazolo[4,3‐h][2,5,11]‐benzoxadiazacyclotetradecine‐3‐carbonitrile]
[1]; [5]
  Ratio (Test/Reference) of Adjusted Means, AUCinf: 107.9%
  Ratio (Test/Reference) of Adjusted Means, AUClast: 107.8%
  Ratio (Test/Reference) of Adjusted Means, Cmax: 129.7%
[1]; [6]
  Ratio (Test/Reference) of Adjusted Means, AUCinf: 104.7%
  Ratio (Test/Reference) of Adjusted Means, AUClast: 104.6%
  Ratio (Test/Reference) of Adjusted Means, Cmax: 90.9%
[1]; [7]
  Ratio (Test/Reference) of Adjusted Means, AUCinf: 100.9%
  Ratio (Test/Reference) of Adjusted Means, AUClast: 99.7%
  Ratio (Test/Reference) of Adjusted Means, Cmax: 70.7%
[1]; 100-mg tablets, fasted (reference), mixed-effects model
  Adjusted geometric mean Cmax: 533.1 ng/mL
[1]; Treatment A: single oral 100-mg dose, tablets, fasted, n = 24, mean ± SD
  Arithmetic mean CL/F: 11.8 ± 2.5 L/h
[1]; Treatment A: single oral 100-mg dose, tablets, fasted, n = 24, value (geometric %CV)
  Geometric mean CL/F: 11.5 (24) L/h
[1]; Treatment B: single oral 100-mg dose, tablets + high-fat meal, n = 23, mean ± SD
  Arithmetic mean CL/F: 11.7 ± 2.8 L/h
[1]; Treatment B: single oral 100-mg dose, tablets + high-fat meal, n = 23, value (geometric %CV)
  Geometric mean CL/F: 11.4 (24) L/h
[1]; Treatment C: single oral 100-mg dose, tablets + rabeprazole 20 mg, fasted, n = 23, mean ± SD
  Arithmetic mean CL/F: 11.9 ± 2.5 L/h
[1]; Treatment C: single oral 100-mg dose, tablets + rabeprazole 20 mg, fasted, n = 23, value (geometric %CV)
  Geometric mean CL/F: 11.6 (24) L/h
[1]; Treatment D: single oral 100-mg dose, oral solution, fasted, n = 24, mean ± SD
  Arithmetic mean CL/F: 11.0 ± 2.4 L/h
[1]; Treatment D: single oral 100-mg dose, oral solution, fasted, n = 24, value (geometric %CV)
  Geometric mean CL/F: 10.7 (24) L/h
[1]; 100 mg, Arithmetic mean AUCinf, Treatment A: single oral 100-mg dose, tablets, fasted, n = 24, mean ± SD
  AUC(0-inf): 8960 ± 2380 ng·h/mL
[1]; 100 mg, Arithmetic mean AUCinf, Treatment B: single oral 100-mg dose, tablets + high-fat meal, n = 23, mean ± SD
  AUC(0-inf): 9030 ± 2280 ng·h/mL
[1]; 100 mg, Arithmetic mean AUCinf, Treatment D: single oral 100-mg dose, oral solution, fasted, n = 24, mean ± SD
  AUC(0-inf): 9620 ± 2440 ng·h/mL
[1]; 100 mg, Arithmetic mean AUClast, Treatment A: single oral 100-mg dose, tablets, fasted, n = 24, mean ± SD
  AUC(0-t): 8380 ± 1990 ng·h/mL
[1]; 100 mg, Arithmetic mean AUClast, Treatment B: single oral 100-mg dose, tablets + high-fat meal, n = 23, mean ± SD
  AUC(0-t): 8460 ± 1940 ng·h/mL
[1]; 100 mg, Arithmetic mean AUClast, Treatment D: single oral 100-mg dose, oral solution, fasted, n = 24, mean ± SD
  AUC(0-t): 8990 ± 2040 ng·h/mL
[1]; 100 mg, Arithmetic mean Cmax, Treatment A: single oral 100-mg dose, tablets, fasted, n = 24, mean ± SD
  Cmax: 559 ± 115 ng/mL
[1]; 100 mg, Arithmetic mean Cmax, Treatment D: single oral 100-mg dose, oral solution, fasted, n = 24, mean ± SD
  Cmax: 722 ± 185 ng/mL
[1]; 100 mg, Arithmetic mean t1/2, Treatment A: single oral 100-mg dose, tablets, fasted, n = 24, mean ± SD
  half-life: 24.2 ± 5.2 h
[1]; 100 mg, Arithmetic mean t1/2, Treatment B: single oral 100-mg dose, tablets + high-fat meal, n = 23, mean ± SD
  half-life: 23.7 ± 6 h
[1]; 100 mg, Arithmetic mean t1/2, Treatment D: single oral 100-mg dose, oral solution, fasted, n = 24, mean ± SD
  half-life: 24.1 ± 5.4 h
[1]; 100 mg, Geometric mean AUCinf, Treatment A: single oral 100-mg dose, tablets, fasted, n = 24, value (geometric %CV)
  AUC(0-inf): 8710 ng·h/mL
[1]; 100 mg, Geometric mean AUCinf, Treatment B: single oral 100-mg dose, tablets + high-fat meal, n = 23, value (geometric %CV)
  AUC(0-inf): 8780 ng·h/mL
[1]; 100 mg, Geometric mean AUCinf, Treatment D: single oral 100-mg dose, oral solution, fasted, n = 24, value (geometric %CV)
  AUC(0-inf): 9360 ng·h/mL
[1]; 100 mg, Geometric mean AUClast, Treatment B: single oral 100-mg dose, tablets + high-fat meal, n = 23, value (geometric %CV)
  AUC(0-t): 8260 ng·h/mL
[1]; 100 mg, Geometric mean AUClast, Treatment D: single oral 100-mg dose, oral solution, fasted, n = 24, value (geometric %CV)
  AUC(0-t): 8790 ng·h/mL
[1]; 100 mg, Geometric mean Cmax, Treatment A: single oral 100-mg dose, tablets, fasted, n = 24, value (geometric %CV)
  Cmax: 548 ng/mL
[1]; 100 mg, Geometric mean Cmax, Treatment B: single oral 100-mg dose, tablets + high-fat meal, n = 23, value (geometric %CV)
  Cmax: 489 ng/mL
[1]; 100 mg, Geometric mean Cmax, Treatment D: single oral 100-mg dose, oral solution, fasted, n = 24, value (geometric %CV)
  Cmax: 705 ng/mL
[1]; 100 mg, Treatment B: single oral 100-mg dose, tablets + high-fat meal, n = 23
  Tmax: 2 h
[1]; 100 mg, Treatment D: single oral 100-mg dose, oral solution, fasted, n = 24
  Tmax: 1 h
[1]; Arithmetic mean AUCinf, Treatment C: single oral 100-mg dose, tablets + rabeprazole 20 mg, fasted, n = 23, mean ± SD
  AUC(0-inf): 8880 ± 2430 ng·h/mL
[1]; Arithmetic mean AUClast, Treatment C: single oral 100-mg dose, tablets + rabeprazole 20 mg, fasted, n = 23, mean ± SD
  AUC(0-t): 8190 ± 1930 ng·h/mL
[1]; Arithmetic mean Cmax, Treatment C: single oral 100-mg dose, tablets + rabeprazole 20 mg, fasted, n = 23, mean ± SD
  Cmax: 398 ± 114 ng/mL
[1]; Geometric mean AUCinf, Treatment C: single oral 100-mg dose, tablets + rabeprazole 20 mg, fasted, n = 23, value (geometric %CV)
  AUC(0-inf): 8630 ng·h/mL
[1]; Geometric mean AUClast, Treatment C: single oral 100-mg dose, tablets + rabeprazole 20 mg, fasted, n = 23, value (geometric %CV)
  AUC(0-t): 8010 ng·h/mL
[1]; Geometric mean Cmax, Treatment C: single oral 100-mg dose, tablets + rabeprazole 20 mg, fasted, n = 23, value (geometric %CV)
  Cmax: 383 ng/mL
[1]; Treatment C: single oral 100-mg dose, tablets + rabeprazole 20 mg, fasted, n = 23
  Tmax: 2 h
[1]; single 100-mg oral dose, fasted
  Higher Cmax with the oral solution than with the tablet formulation: ~30%
[2]; [8]
  Participants with any serious treatment-related AE: 0 n (%)
  Participants with any treatment-emergent AE: 19 (79) n (%)
  Participants with any treatment-related AE: 19 (79) n (%)
  Treatment-related AE: Acne: 4 (17) n (%)
  Treatment-related AE: Diarrhea: 3 (13) n (%)
  Treatment-related AE: First-degree AV block: 5 (21) n (%)
  Treatment-related AE: Headache: 7 (29) n (%)
[2]; [9]
  Participants with any serious treatment-related AE: 0 n (%)
  Participants with any treatment-emergent AE: 15 (65) n (%)
  Participants with any treatment-related AE: 15 (65) n (%)
  Treatment-related AE: Acne: 2 (9) n (%)
  Treatment-related AE: Diarrhea: 1 (4) n (%)
  Treatment-related AE: First-degree AV block: 2 (9) n (%)
  Treatment-related AE: Headache: 4 (17) n (%)
[2]; [10]
  Participants with any serious treatment-related AE: 0 n (%)
  Participants with any treatment-emergent AE: 19 (83) n (%)
  Participants with any treatment-related AE: 19 (83) n (%)
  Treatment-related AE: Acne: 2 (9) n (%)
  Treatment-related AE: Diarrhea: 2 (9) n (%)
  Treatment-related AE: First-degree AV block: 4 (17) n (%)
  Treatment-related AE: Headache: 7 (30) n (%)
[2]; [11]
  Participants with any serious treatment-related AE: 0 n (%)
  Participants with any treatment-emergent AE: 16 (67) n (%)
  Participants with any treatment-related AE: 16 (67) n (%)
  Treatment-related AE: Acne: 4 (17) n (%)
  Treatment-related AE: Diarrhea: 2 (8) n (%)
  Treatment-related AE: First-degree AV block: 3 (13) n (%)
  Treatment-related AE: Headache: 6 (25) n (%)
[2]; all treatment periods
  Deaths during the study: no deaths
  Participants with serious or severe treatment-related AEs: No participants
[2]; all treatment periods, remainder moderate
  AEs mild in severity (of all AEs): 119 of 135
[3]; pH 7.7
  Aqueous solubility: 100 µg/mL
[3]; pH <2
  Aqueous solubility: > 10000 µg/mL
[4]; 100 mg/100 μCi [14C]lorlatinib
  Geometric mean maximum plasma concentration (Cmax): about 600 ng/mL
  Renal clearance: 1.6 mL/min
  Urinary excretion of unchanged lorlatinib: ~0.7%
[4]; human ADME studies
  Mean terminal plasma elimination half-life (t1/2): about 20 hours
